These results are taken from ChEMBL document CHEMBL1821567, “Synthesis and glycosidase inhibitory profiles of functionalised morpholines and oxazepanes” (Bioorg Med Chem, 2011).

Activity calls are given as the source filed them. No cut-off for these calls is given here.

For test [1], the target named is T1, Beta-galactosidase (Bos taurus) (UniProt Q58D55).
T1 sequence (whole entry): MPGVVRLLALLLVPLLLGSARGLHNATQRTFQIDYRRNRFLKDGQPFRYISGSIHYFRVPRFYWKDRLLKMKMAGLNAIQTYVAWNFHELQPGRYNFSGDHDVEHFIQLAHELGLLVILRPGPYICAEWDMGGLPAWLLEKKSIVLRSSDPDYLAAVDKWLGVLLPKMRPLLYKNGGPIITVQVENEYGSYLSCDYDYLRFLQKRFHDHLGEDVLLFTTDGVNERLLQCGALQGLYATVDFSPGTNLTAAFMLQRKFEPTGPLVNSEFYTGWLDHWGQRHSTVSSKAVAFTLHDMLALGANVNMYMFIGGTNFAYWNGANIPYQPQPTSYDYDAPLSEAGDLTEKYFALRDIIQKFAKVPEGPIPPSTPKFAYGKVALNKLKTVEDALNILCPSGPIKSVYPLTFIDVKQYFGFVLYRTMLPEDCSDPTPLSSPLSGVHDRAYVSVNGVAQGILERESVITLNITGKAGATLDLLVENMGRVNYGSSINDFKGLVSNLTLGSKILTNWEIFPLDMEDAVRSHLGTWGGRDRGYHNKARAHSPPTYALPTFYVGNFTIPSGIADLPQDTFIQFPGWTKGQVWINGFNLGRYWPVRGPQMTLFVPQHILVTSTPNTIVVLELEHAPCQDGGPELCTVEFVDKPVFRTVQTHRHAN
The test is described as follows: Inhibition of bovine kidney beta-D-galactosidase at 1 mg/ml after 10 to 20 mins. Put shortly:
(§1)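 Enzyme was pre-incubated with test solution at 1 mg/ml, or dH2O for controls, for 10–20 min at 27 °C. Substrate was added and incubation continued for the same time at 27 °C. The reaction was stopped with glycine solution and read at 405 nm. Each sample and control ran in three wells at the enzyme's optimal pH. Values are % inhibition.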

The test system of the next test is Oryza sativa. The test is described as follows: Inhibition of rice alpha-D-glucosidase at 1 mg/ml after 10 to 20 mins. An outline of the steps: as §1
In another test the test system is Cellulomonas fimi. The test is described as follows: Inhibition of Cellulomonas fimi beta-D-mannosidase at 1 mg/ml after 10 to 20 mins. Put shortly: as §1
A further test relates to Penicillium decumbens. The test is described as follows: Inhibition of Penicillium decumbens naringinase at 1 mg/ml after 10 to 20 mins. Put shortly:
as §1

In test [2] the target is Alpha-galactosidase (Coffea arabica) (UniProt Q42656). The test is described as follows: Inhibition of green coffee beans alpha-D-galactosidase at 1 mg/ml after 10 to 20 mins. Put shortly: as §1
A further test has as its system Saccharomyces cerevisiae. The test is described as follows: Inhibition of Saccharomyces cerevisiae alpha-D-glucosidase at 1 mg/ml after 10 to 20 mins. Put shortly: as §1
Another test concerns Canavalia ensiformis. The test is described as follows: Inhibition of jack bean alpha-D-mannosidase at 1 mg/ml after 10 to 20 mins. Put shortly:
as §1

Test [3] deals with Geobacillus stearothermophilus. The test is described as follows: Inhibition of Bacillus stearothermophilus alpha-D-glucosidase at 1 mg/ml after 10 to 20 mins. Put shortly:
as §1

For another test, the system named is Prunus. The test is described as follows: Inhibition of almond beta-D-glucosidase at 1 mg/ml after 10 to 20 mins. An outline of the steps:
as §1

The species entered for another test is Bos taurus. The test is described as follows: Inhibition of bovine kidney N-acetyl-beta-D-glucosaminidase at 1 mg/ml after 10 to 20 mins. Put shortly: as §1

Alpha-galactosidase (Coffea arabica), sequence (Q42656 16-378 limits assumed): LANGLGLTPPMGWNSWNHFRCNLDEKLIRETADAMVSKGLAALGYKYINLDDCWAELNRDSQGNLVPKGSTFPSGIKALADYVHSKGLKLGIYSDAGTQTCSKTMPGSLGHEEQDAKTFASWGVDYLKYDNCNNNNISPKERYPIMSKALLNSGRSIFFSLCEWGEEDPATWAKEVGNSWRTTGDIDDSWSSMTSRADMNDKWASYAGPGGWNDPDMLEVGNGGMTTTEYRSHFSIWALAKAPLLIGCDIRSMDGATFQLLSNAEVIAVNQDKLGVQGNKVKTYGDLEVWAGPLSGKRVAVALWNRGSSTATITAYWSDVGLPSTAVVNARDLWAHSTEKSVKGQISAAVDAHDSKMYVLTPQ

One may read the inhibition as the percentage by which the read-out fell short of the control. With `COC(=O)C(Cc1ccc(O)cc1)N1C[C@@H](CO)O[C@H](OC)[C@H](O)C1` (stereo partly drawn), the inhibition entry (in test [1]; in the test with Oryza sativa; in the test with Cellulomonas fimi; with Penicillium decumbens; in test [2]; in the test on Saccharomyces cerevisiae) was “inactive” each time. Besides, the inhibition entry (with Canavalia ensiformis; in test [3]; with Prunus; in the test filed under Bos taurus) was “inactive” in each case.

`COC(=O)C(Cc1ccc(O)cc1)N1C[C@@H](CO)O[C@H](OC)C1` (stereo partly drawn) gave an inhibition in [1] of 12%. The inhibition result (in the test with Oryza sativa; with Cellulomonas fimi; with Penicillium decumbens; in test [2]; with Saccharomyces cerevisiae; in test [3]) was “inactive” throughout. In addition, the inhibition entry in the test with Prunus and in the test filed under Bos taurus was “inactive” in each case.

In [1], `COC(=O)C(C)N1C[C@@H](CO)O[C@H](OC)C1` (stereo partly drawn) yielded an inhibition of 14%. In addition, the inhibition result (with Oryza sativa; in the test on Cellulomonas fimi; with Penicillium decumbens; in [2]; in the test on Saccharomyces cerevisiae; in test [3]) was “inactive” in each case. The inhibition entry in the test on Prunus and in the test filed under Bos taurus was “inactive” in each case.

Take `CCCCN1C[C@@H](CO)O[C@H](OC)[C@H](O)C1`: the inhibition turned out to be 23% in test [1], 8% in the test on Saccharomyces cerevisiae and 32% in the test filed under Bos taurus. For the same compound, the inhibition result (with Oryza sativa; with Cellulomonas fimi; in the test on Penicillium decumbens; in [2]; with Canavalia ensiformis; in test [3]) was “inactive” in each case. Further, the inhibition entry with Prunus was “inactive”.

As for `CO[C@@H]1CNC[C@@H](CO)O1`, the inhibition stood at 27% in test [1]; 5% in the test on Cellulomonas fimi; 9% in the test with Penicillium decumbens; 4% with Prunus; 10% in the test filed under Bos taurus. For the same compound, the inhibition result (in the test on Oryza sativa; in test [2]; with Saccharomyces cerevisiae; with Canavalia ensiformis; in test [3]) was “inactive” each time.

For `CO[C@H]1O[C@H](CO)CN(O)C[C@H]1O`, the inhibition entry (in test [1]; in the test on Oryza sativa; in the test with Cellulomonas fimi; in the test on Penicillium decumbens; in test [2]; with Saccharomyces cerevisiae) was “inactive” throughout. The inhibition result (in the test on Canavalia ensiformis; in test [3]; with Prunus) was “inactive” each time.

As for `COC(=O)C(Cc1ccccc1)N1C[C@@H](CO)O[C@H](OC)[C@H](O)C1` (stereo partly drawn), the inhibition result (in test [1]; in the test on Oryza sativa; in the test on Cellulomonas fimi; in the test on Penicillium decumbens; in test [2]; in the test with Saccharomyces cerevisiae) was “inactive” in each case. In addition, the inhibition result (in the test with Canavalia ensiformis; in test [3]; in the test on Prunus; in the test filed under Bos taurus) was “inactive” each time.

For the compound `CCCN1C[C@@H](CO)O[C@H](OC)[C@H](O)C1`, the values for the inhibition (in [1]; with Saccharomyces cerevisiae; in the test filed under Bos taurus) were 32%, 10% and 25%, respectively. For the same compound, the inhibition entry (with Oryza sativa; in the test on Cellulomonas fimi; with Penicillium decumbens; in test [2]; in the test on Canavalia ensiformis; in [3]) was “inactive” each time. Moreover, the inhibition entry in the test with Prunus is “inactive”.

In test [1], `COC(=O)C(Cc1ccccc1)N1C[C@@H](CO)O[C@H](OC)C1` (stereo partly drawn) came in with an inhibition of 5%. Moreover, the inhibition entry (with Oryza sativa; in the test on Cellulomonas fimi; in the test with Penicillium decumbens; in test [2]; in the test with Saccharomyces cerevisiae; in [3]) was “inactive” each time. The inhibition entry with Prunus and in the test listed under Bos taurus was “inactive” in each case.

Regarding `COC(=O)CN1C[C@@H](CO)O[C@H](OC)[C@H](O)C1`, the inhibition result (in test [1]; with Oryza sativa; with Cellulomonas fimi; in the test with Penicillium decumbens; in test [2]; with Saccharomyces cerevisiae) was “inactive” throughout. For the same compound, the inhibition entry (with Canavalia ensiformis; in test [3]; in the test with Prunus) was “inactive” in each case.

`CCCCCCCCN1C[C@@H](CO)O[C@H](OC)[C@H](O)C1`: the inhibition result (in [1]; in the test on Oryza sativa; in the test on Cellulomonas fimi; in the test with Penicillium decumbens; in test [2]; in the test with Saccharomyces cerevisiae) was “inactive” throughout. In addition, the inhibition result (in the test with Canavalia ensiformis; in test [3]; in the test on Prunus) was “inactive” in each case.

Regarding `CO[C@H]1O[C@H](CO)CN(Cc2ccccc2)C[C@H]1O`, the inhibition entry (in test [1]; with Oryza sativa; in the test with Cellulomonas fimi; in the test with Penicillium decumbens; in test [2]; in the test on Saccharomyces cerevisiae) was “inactive” throughout. The inhibition result (with Canavalia ensiformis; in test [3]; in the test with Prunus) was “inactive” each time.

Regarding `CO[C@H]1O[C@H](CO)CNC[C@H]1O`, the inhibition in test [1] came to 16%; in [2] it was 6%; in [3] it was 8%; in the test listed under Bos taurus, 9%. The inhibition entry in the test with Oryza sativa, in the test on Cellulomonas fimi, with Penicillium decumbens, in the test on Saccharomyces cerevisiae, in the test with Canavalia ensiformis and in the test on Prunus was “inactive” throughout.

Turning to `COC(=O)C(C)N1C[C@@H](CO)O[C@H](OC)[C@H](O)C1` (stereo partly drawn), the inhibition entry (in test [1]; with Oryza sativa; in the test with Cellulomonas fimi; with Penicillium decumbens; in test [2]; in the test with Saccharomyces cerevisiae) was “inactive” each time. Moreover, the inhibition entry (in the test on Canavalia ensiformis; in [3]; in the test with Prunus; in the test filed under Bos taurus) was “inactive” throughout.

Turning to `CO[C@@H]1CN(C[C@H]2O[C@H](OC)[C@H](O)[C@@H](O)[C@@H]2O)C[C@@H](CO)O1`, the inhibition in [1] came out at 50%; in the test on Cellulomonas fimi, 33%; in the test on Penicillium decumbens, 11%; in test [2], 31%; in the test with Saccharomyces cerevisiae, 77%; in test [3], 66%. The inhibition is 28% in the test with Prunus and 11% in the test filed under Bos taurus. Besides, the inhibition entry in the test on Oryza sativa and in the test on Canavalia ensiformis was “inactive” in each case.

In the case of `COC(=O)CN1C[C@@H](CO)O[C@H](OC)C1`, the inhibition in [1] was 36%. The inhibition result (in the test on Oryza sativa; in the test with Cellulomonas fimi; with Penicillium decumbens; in [2]; in the test with Saccharomyces cerevisiae; in the test on Canavalia ensiformis) was “inactive” in each case. In addition, the inhibition result (in [3]; in the test with Prunus; in the test filed under Bos taurus) was “inactive” in each case.
